From ChEMBL document CHEMBL3585274, “Antiviral Activity of Diterpene Esters on Chikungunya Virus and HIV Replication” (J Nat Prod, 2015) come the findings set out here.

Usually EC50 stands for the midpoint of the concentration-response curve.

One data set has as its system Chikungunya virus. Briefly: Antiviral activity against chikungunya virus Indian ocean strain 899 infected in Vero cells assessed as virus-induced cytopathic effect after 6 to 7 days. In kind it is functional, cell-based. Particulars: Indian ocean strain 899, Vero. A general note: Cytopathic effects are the visible damage that an infection or toxin causes in cultured cells.

The nature of data set [1]: Selectivity index, CC50 for african green monkey Vero cells to EC50 for chikungunya virus Indian ocean strain 899. It is filed as toxicity, cell-based. The note with it: read-out: Ratio CC50/EC50.
Data set [2] deals with Human immunodeficiency virus 1. Briefly: Antiviral activity against HIV1 3B infected in MT4 cells assessed as cell viability after 5 days by MTT assay. In kind it is functional, organism-based. Particulars: Human immunodeficiency virus 1, 3B, MT4, 120 h. The gist of the method:
(§1)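 MT-4 cells ([…] cells/mL suspension) infected with HIV-1 IIIB or HIV-2 ROD at 100−300 CCID50, with mock-infected wells run in parallel. Serial 5-fold compound dilutions in triplicate wells. Viability by MTT after 5 days, absorbance at 540 and 690 nm, median OD of three wells. Median ± median absolute deviation from ≥3 independent assays.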
A general note: Tetrazolium assays rely on reduction of a dye to a coloured formazan, in cell work by metabolically active cells.

Data set [3] can be described thus: Selectivity index, CC50 for african green monkey Vero cells to EC50 for HIV1 3B. It is filed as toxicity, cell-based. The note with it: read-out: Ratio CC50/EC50. The procedure, abridged: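 SI = CC50 in Vero cells ÷ EC50 against HIV-1 IIIB or HIV-2 ROD. CC50 is the 50% antimetabolic concentration from MTS dose−response in Vero. EC50 is from the MT-4/MTT 5-day antiviral assay.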

Data set [4] has as its system Human immunodeficiency virus 2. Briefly: Antiviral activity against HIV2 ROD infected in MT4 cells assessed as cell viability after 5 days by MTT assay. In kind it is functional, organism-based. Particulars: Human immunodeficiency virus 2, ISOLATE ROD, MT4, 120 h. The gist of the method:
as §1

As to `CCCCCC(=O)O[C@@H]1[C@@H](C)[C@@]2(O)[C@@H](C=C(CO)C[C@]3(O)C(=O)C(C)=C[C@@H]23)[C@@H]2C(C)(C)[C@]12OC(=O)CCCCC`, the concentration giving a half-maximal response (EC50) in the data set with Chikungunya virus stood at 3200 nM; in data set [2] it was 7 nM; in data set [4] it was 1.2 nM. Also, the selectivity ratio in data set [1] is 1.8; in data set [3], 2890.

Regarding `CCCCCCCCCCCCCC(=O)O[C@@H]1[C@@H](C)[C@@]2(O)[C@@H](C=C(CO)C[C@]3(O)C(=O)C(C)=C[C@@H]23)[C@@H]2C(C)(C)[C@]12OC(C)=O` [PHORBOL MYRISTATE ACETATE], the selectivity ratio in data set [1] was found to be 1960; in data set [3], 220. For the same compound, the results for the EC50 in data set [2] and in data set [4] were 0.9 nM and 0.7 nM, respectively.

As for `CC1=C[C@]23C(=O)[C@@H](C=C(COC(=O)c4ccccc4)[C@@H](O)[C@]2(O)[C@H]1OC(=O)c1ccccc1)[C@H]1[C@@H](C[C@H]3C)C1(C)C`, the results for the EC50 (with Chikungunya virus; in data set [2]; in data set [4]) were 1200 nM, 27 nM and 9 nM, respectively. In addition, the selectivity ratio in data set [1] turned out to be 6.4; in data set [3], 3400.

For `C/C=C(\C)C(=O)O[C@@H]1[C@@H](C)[C@@]2(O)[C@@H](C=C(CO)C[C@]3(O)C(=O)C(C)=C[C@@H]23)[C@@H]2C(C)(C)[C@]12OC(=O)CCCCCCCCC`, the EC50 with Chikungunya virus was found to be 1100 nM; in data set [2] it was 1.5 nM; in data set [4] it was 0.2 nM. In addition, the selectivity ratio was 3.3 in data set [1] and 600 in data set [3].

For `CNc1ccccc1C(=O)O[C@@H]1[C@@H](C)[C@@]2(O)[C@@H](C=C(CO)C[C@]3(O)C(=O)C(C)=C[C@@H]23)[C@@H]2C(C)(C)[C@]12OC(C)=O`, the half-maximal effective concentration (EC50) with Chikungunya virus was determined as 15000 nM; in data set [2] it was 9 nM; in data set [4], 3000 nM. Also, the selectivity ratio in data set [1] amounted to 1.1; in data set [3], 749.

`C=C(C)[C@]12C[C@@H](C)[C@@]34O[C@](Cc5ccccc5)(O[C@@H]1[C@@H]3C=C(COC(=O)Cc1ccc(O)c(OC)c1)C[C@]1(O)C(=O)C(C)=C[C@@H]41)O2` [RESINIFERATOXIN]: the results for the EC50 (with Chikungunya virus; in data set [2]; in data set [4]) were 1800 nM, 26000 nM and 22600 nM, respectively. For the same compound, the selectivity ratio in data set [1] is 2.3; in data set [3], 8.

For `CC(=O)O[C@@]12C[C@@H](C)[C@@]3(O)[C@@H](C=C(CO)C[C@]4(O)C(=O)C(C)=C[C@@H]34)[C@@H]1C2(C)C` [PROSTRATIN], the EC50 in the data set with Chikungunya virus was found to be 2700 nM; in data set [2], 1900 nM; in data set [4], 900 nM. Besides, the values for the selectivity ratio in data set [1] and in data set [3] were 22.8 and 171, respectively.

For `CC1=C[C@]23C(=O)[C@@H](C=C(CO)[C@@H](O)[C@]2(O)[C@H]1O)[C@H]1[C@@H](C[C@H]3C)C1(C)C` [INGENOL], the values for the EC50 (in the data set on Chikungunya virus; in data set [2]; in data set [4]) were 30100 nM, 209000 nM and 131000 nM, respectively. Besides, the selectivity ratio in data set [1] was 4.8; in data set [3], more than 2.

For `CCCCCCCCCC(=O)O[C@@H]1[C@@H](C)[C@@]2(O)[C@@H](C=C(CO)C[C@@]3(O)C(=O)C(C)=C[C@@H]23)[C@@H]2C(C)(C)[C@]12OC(=O)CCCCCCCCC`, the results for the EC50 (in the data set with Chikungunya virus; in data set [2]; in data set [4]) were 1500 nM, more than 16000 nM and more than 16000 nM, respectively. Moreover, the selectivity ratio in data set [1] was determined as 2.2.

With `CC(=O)OCC1=C[C@H]2[C@@H]3C(C)(C)[C@]3(OC(C)=O)[C@H](O)[C@@H](C)[C@]2(O)[C@@H]2C=C(C)C(=O)[C@@]2(O)C1`, the results for the EC50 (in the data set with Chikungunya virus; in data set [2]; in data set [4]) were 24600 nM, more than 279000 nM and 243000 nM, respectively. In addition, the results for the selectivity ratio in data set [1] and in data set [3] were 1.7 and 1, respectively.

`CC(=O)O[C@@H]1[C@@H](C)[C@@]2(O)[C@@H](C=C(CO)C[C@]3(O)C(=O)C(C)=C[C@@H]23)[C@@H]2C(C)(C)[C@]12O`: the figures for the EC50 (with Chikungunya virus; in data set [2]; in data set [4]) were more than 245000 nM, more than 307000 nM and more than 307000 nM, respectively. For the same compound, the selectivity ratio is 0.8 in data set [1] and more than 1 in data set [3].

Take `CCCCCCCCCC(=O)O[C@@H]1[C@@H](C)[C@@]2(O)[C@@H](C=C(CO)C[C@]3(O)C(=O)C(C)=C[C@@H]23)[C@@H]2C(C)(C)[C@]12OC(=O)CCCCCCCCC`: the results for the EC50 (in the data set with Chikungunya virus; in data set [2]; in data set [4]) were 6 nM, 1.2 nM and 0.2 nM, respectively. Moreover, the figures for the selectivity ratio in data set [1] and in data set [3] were 686 and 754, respectively.

As for `CCCCCCCCCCCCCC(=O)O[C@@H]1[C@@H](C)[C@@]2(O)[C@@H](C=C(CO)C[C@@]3(O)C(=O)C(C)=C[C@@H]23)[C@@H]2C(C)(C)[C@]12OC(C)=O`, in data set [1], the selectivity ratio came to 1.9. In addition, the EC50 was more than 18000 nM in data set [2] and more than 17000 nM in data set [4].

Turning to `CC(=O)O[C@@H]1[C@@H](C)[C@@]2(O)[C@@H](C=C(CO)C[C@]3(O)C(=O)C(C)=C[C@@H]23)[C@@H]2C(C)(C)[C@]12OC(C)=O`, the figures for the EC50 (with Chikungunya virus; in data set [2]; in data set [4]) were 9400 nM, 4800 nM and 1000 nM, respectively. In addition, the selectivity ratio was 4.2 in data set [1] and more than 59 in data set [3].

Consider `CCCCCCCCCCCCCC(=O)O[C@@]12[C@H](O)[C@@H](C)[C@@]3(O)[C@@H](C=C(CO)C[C@]4(O)C(=O)C(C)=C[C@@H]34)[C@@H]1C2(C)C`, for which the figures for the EC50 (with Chikungunya virus; in data set [2]; in data set [4]) were 990 nM, 240 nM and 78 nM, respectively. Also, the selectivity ratio in data set [1] was 9; in data set [3] it was 107.

For the compound `COc1cc(CC(=O)OCC2=C[C@H]3[C@@H]4C(C)(C)[C@]4(OC(C)=O)[C@H](OC(=O)Cc4ccccc4)[C@@H](C)[C@]3(O)[C@@H]3C=C(C)C(=O)[C@@]3(O)C2)ccc1O`, the values for the EC50 (in the data set with Chikungunya virus; in data set [2]; in data set [4]) were 1700 nM, 750 nM and 80 nM, respectively. The selectivity ratio is 14.2 in data set [1] and 23 in data set [3].

As to `CC(=O)OCC1=C[C@H]2[C@@H]3C(C)(C)[C@]3(OC(C)=O)[C@H](OC(C)=O)[C@@H](C)[C@]2(O)[C@@H]2C=C(C)C(=O)[C@@]2(O)C1`, the values for the EC50 (in the data set with Chikungunya virus; in data set [2]; in data set [4]) were 32600 nM, 27400 nM and 6600 nM, respectively. In addition, the selectivity ratio is 2.2 in data set [1] and more than 9 in data set [3].

Regarding `CCCC(=O)O[C@@]12[C@H](O)[C@@H](C)[C@@]3(O)[C@@H](C=C(CO)C[C@]4(O)C(=O)C(C)=C[C@@H]34)[C@@H]1C2(C)C`, the EC50 was determined as 20000 nM in the data set with Chikungunya virus, 122000 nM in data set [2] and 25000 nM in data set [4]. In addition, the selectivity ratio in data set [1] was 12.3; in data set [3] it was more than 3.

For `CCCC(=O)O[C@@H]1[C@@H](C)[C@@]2(O)[C@@H](C=C(C=O)C[C@]3(O)C(=O)C(C)=C[C@@H]23)[C@@H]2C(C)(C)[C@]12OC(=O)CCC`, the EC50 is 13100 nM with Chikungunya virus, more than 20000 nM in data set [2] and more than 35000 nM in data set [4]. Moreover, in data set [1], the selectivity ratio worked out at 2.7.

Take `CC(=O)O[C@@]12[C@H](O)[C@@H](C)[C@@]3(O)[C@@H](C=C(CO)C[C@]4(O)C(=O)C(C)=C[C@@H]34)[C@@H]1C2(C)C`: the values for the EC50 (in the data set on Chikungunya virus; in data set [2]; in data set [4]) were more than 174000 nM, more than 217000 nM and 101000 nM, respectively. For the same compound, in data set [3], the selectivity ratio amounted to 1.
